Blank lines part the entries; values can stand above or below the molecule they belong to.
Tests used:
Format in all cases: functional
RXF 393 = experiment: Growth inhibition of human RXF393 cells; conditions: for TGI: read-out: Log TGI (converted)
Procedure, shortened: (§1)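 NCI 60 human tumour cell line panel grown in RPMI1640 with 5% fetal calf serum and 2 mM L-glutamine. Cells seeded at a density set by each line's growth characteristics and preincubated 24 h. Compounds added in DMSO at 10^-4 to 10^-8 M (five 10-fold dilutions) and left 48 h continuously. Growth read by sulforhodamine B protein stain. GI50 is the molar concentration giving 50% net growth inhibition.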

A498 = experiment: Growth inhibition of human A498 cells; procedure, shortened: as §1
NCI-H522 = experiment: Growth inhibition of human NCI-H522 cells; conditions: for TGI: read-out: Log TGI (converted); procedure, shortened: as §1
OVCAR-5 = experiment: Growth inhibition of human OVCAR5 cells; procedure, shortened: as §1
CAKI-1 = experiment: Growth inhibition of human CAKI1 cells; procedure, shortened: as §1
UO-31 = experiment: Growth inhibition of human UO31 cells; procedure, shortened: as §1
LOX IMVI = experiment: Growth inhibition of human LOXIMVI cells; procedure, shortened: as §1
SK-MEL-5 = experiment: Growth inhibition of human SK-MEL5 cells; conditions: for TGI: read-out: Log TGI (converted); procedure, shortened: as §1
HOP-92 = experiment: Growth inhibition of human HOP92 cells; conditions: for TGI: read-out: Log TGI (converted); procedure, shortened: as §1
CCRF-CEM = experiment: Growth inhibition of human CCRF-CEM cells; procedure, shortened: as §1
K562 = experiment: Growth inhibition of human K562 cells; procedure, shortened: as §1
MOLT-4 = experiment: Growth inhibition of human MOLT4 cells; conditions: for TGI: read-out: Log TGI (converted); procedure, shortened: as §1
HL-60 = experiment: Growth inhibition of human HL60 cells; procedure, shortened: as §1
SR = experiment: Growth inhibition of human SR cells; procedure, shortened: as §1
EKVX = experiment: Growth inhibition of human EKVX cells; procedure, shortened: as §1
SK-OV-3 = experiment: Growth inhibition of human SKOV3 cells; procedure, shortened: as §1
ACHN = experiment: Growth inhibition of human ACHN cells; procedure, shortened: as §1
MDA-MB-231 = experiment: Growth inhibition of human MDA-MB-231 cells; conditions: for TGI: read-out: Log TGI (converted); procedure, shortened: as §1
RPMI-8226 = experiment: Growth inhibition of human RPMI8226 cells; procedure, shortened: as §1
HCC 2998 = experiment: Growth inhibition of human HCC2998 cells; conditions: for TGI: read-out: Log TGI (converted); procedure, shortened: as §1
HCT-116 = experiment: Growth inhibition of human HCT116 cells; procedure, shortened: as §1
IGROV-1 = experiment: Growth inhibition of human IGROV1 cells; procedure, shortened: as §1
PC-3 = experiment: Growth inhibition of human PC3 cells; procedure, shortened: as §1
T47D = experiment: Growth inhibition of human T47D cells; conditions: for TGI: read-out: Log TGI (converted); procedure, shortened: as §1
[1] = Growth inhibition of human H23 cells; conditions: NCI-H23; procedure, shortened: as §1
SNB-75 = experiment: Growth inhibition of human SNB75 cells; procedure, shortened: as §1
UACC-62 = experiment: Growth inhibition of human UACC62 cells; procedure, shortened: as §1
OVCAR-4 = experiment: Growth inhibition of human OVCAR4 cells; procedure, shortened: as §1
NCI-H226 = experiment: Growth inhibition of human NCI-H226 cells; procedure, shortened: as §1
[2] = Growth inhibition of human NCI-322M cells; procedure, shortened: as §1
Hs-578T = experiment: Growth inhibition of human HS578T cells; conditions: for TGI: read-out: Log TGI (converted); procedure, shortened: as §1
COLO 205 = experiment: Growth inhibition of human COLO205 cells; procedure, shortened: as §1
NCI-H460 = experiment: Growth inhibition of human NCI-H460 cells; procedure, shortened: as §1
SK-MEL-2 = experiment: Growth inhibition of human SKMEL2 cells; procedure, shortened: as §1
UACC-257 = experiment: Growth inhibition of human UACC257 cells; procedure, shortened: as §1
MCF7 = experiment: Growth inhibition of human MCF7 cells; procedure, shortened: as §1
[3] = Growth inhibition of human ADR-RES cells; procedure, shortened: as §1
OVCAR-3 = experiment: Growth inhibition of human OVCAR-3 cells; procedure, shortened: as §1
KM12 = experiment: Growth inhibition of human KM12 cells; procedure, shortened: as §1

Compound: COc1cc(NC(=O)c2ccc(C(F)(F)F)nc2Nc2cc(Cl)ccc2C)cc(OC)c1OC
GI50 (LOX IMVI): 0.724 µM
TGI (LOX IMVI; read-out: Log TGI (converted)): 2.4 µM
GI50 (SK-MEL-5): 1.17 µM
TGI (SK-MEL-5): 10 µM
GI50 (HOP-92): < 0.01 µM
TGI (HOP-92): 1.66 µM
GI50 (CCRF-CEM): < 0.01 µM
GI50 (K562): 0.676 µM
GI50 (MOLT-4): < 0.01 µM
TGI (MOLT-4): 0.0417 µM
GI50 (HL-60): 0.0229 µM
LC50 (HL-60): 7.24 µM
TGI (HL-60; read-out: Log TGI (converted)): 1.62 µM
GI50 (SR): 0.0186 µM
TGI (SR; read-out: Log TGI (converted)): 0.302 µM
GI50 (EKVX): 2.75 µM
GI50 (SK-OV-3): 2.04 µM
GI50 (A498): 2.34 µM
GI50 (ACHN): 1.78 µM
GI50 (MDA-MB-231): 1.66 µM
TGI (MDA-MB-231): 8.91 µM
GI50 (RPMI-8226): 0.457 µM
GI50 (NCI-H522): 2.29 µM
TGI (NCI-H522): 7.41 µM
GI50 (HCC 2998): < 0.01 µM
TGI (HCC 2998): 5.37 µM
GI50 (HCT-116): 2.51 µM
GI50 (IGROV-1): 0.407 µM
GI50 (PC-3): 1.2 µM
TGI (PC-3; read-out: Log TGI (converted)): 5.37 µM
GI50 (T47D): 2.14 µM
TGI (T47D): 9.55 µM
GI50 (CAKI-1): 2.4 µM
GI50 [1]: 2.19 µM
GI50 (SNB-75): 1.07 µM
GI50 (UACC-62): 0.955 µM
GI50 (OVCAR-4): 1.74 µM

Compound: Cc1ccc(Cl)cc1Nc1nc(C(F)(F)F)ccc1C(=O)Nc1cccc(C(F)(F)F)c1
GI50 (SK-MEL-5): 2.19 µM
TGI (SK-MEL-5): 4.47 µM
GI50 (HOP-92): 2.19 µM
TGI (HOP-92): 8.71 µM
GI50 (CCRF-CEM): 2.82 µM
GI50 (MOLT-4): 2.75 µM
TGI (MOLT-4): 10 µM
GI50 (RXF 393): 2.69 µM
TGI (RXF 393): 7.94 µM
GI50 (COLO 205): 1.74 µM
TGI (COLO 205; read-out: Log TGI (converted)): 3.39 µM
GI50 (SK-OV-3): 1.74 µM
TGI (SK-OV-3; read-out: Log TGI (converted)): 5.5 µM
GI50 (A498): 2.95 µM
TGI (A498; read-out: Log TGI (converted)): 8.51 µM
GI50 (MDA-MB-231): 2.29 µM
TGI (MDA-MB-231): 9.55 µM
GI50 (RPMI-8226): 2.34 µM
GI50 (NCI-H460): 2.82 µM
TGI (NCI-H460; read-out: Log TGI (converted)): 10 µM
GI50 (NCI-H522): 1.78 µM
TGI (NCI-H522): 6.31 µM
GI50 (HCC 2998): 1.78 µM
TGI (HCC 2998): 4.47 µM
GI50 (HCT-116): 2.4 µM
GI50 (SK-MEL-2): 2.45 µM
TGI (SK-MEL-2; read-out: Log TGI (converted)): 6.61 µM
GI50 (UACC-257): 2.95 µM
TGI (UACC-257; read-out: Log TGI (converted)): 8.32 µM
GI50 (IGROV-1): 1.7 µM
GI50 (PC-3): 2.09 µM
GI50 (MCF7): 2.51 µM
TGI (MCF7; read-out: Log TGI (converted)): 9.55 µM
GI50 [3]: 2.14 µM
TGI ([3]; read-out: Log TGI (converted)): 7.59 µM
GI50 (T47D): 2.24 µM
TGI (T47D): 8.91 µM

Compound: Cc1ccc(Cl)cc1Nc1nc(C(F)(F)F)ccc1C(=O)N1CCN(c2ccc(F)cc2)CC1
GI50 (IGROV-1): 0.132 µM
GI50 (CAKI-1): 1.51 µM
GI50 (SNB-75): < 0.01 µM

Compound: COc1cc(NC(=O)c2ccc(C(F)(F)F)nc2Nc2ccc(Cl)cc2C)cc(OC)c1OC
GI50 (OVCAR-3): 2.4 µM
GI50 (CCRF-CEM): 1.58 µM
GI50 (HL-60): 1.74 µM
GI50 (KM12): 1.55 µM
GI50 (NCI-H522): 1.62 µM
GI50 (HCC 2998): 1.91 µM
TGI (HCC 2998): 5.62 µM
GI50 (IGROV-1): 0.955 µM
GI50 (PC-3): 1.86 µM
GI50 (T47D): 2.45 µM
GI50 [1]: 2.19 µM

The next lines start with results.

GI50 (NCI-H522): 1.29 µM
GI50 (OVCAR-5): 2.51 µM
Compound: COc1cccc(NC(=O)c2ccc(C(F)(F)F)nc2Nc2ccc(Cl)cc2C)c1
GI50 (RXF 393): 1.17 µM
GI50 (A498): 1.66 µM
TGI (NCI-H522): 7.24 µM
GI50 (CAKI-1): 2.75 µM
GI50 (UO-31): 1.45 µM
TGI (UO-31; read-out: Log TGI (converted)): 8.32 µM

GI50 (NCI-H226): 1.45 µM
GI50 (SK-MEL-5): 1.91 µM
Compound: Cc1ccc(Cl)cc1Nc1nc(C(F)(F)F)ccc1C(N)=O
TGI (NCI-H226; read-out: Log TGI (converted)): 9.77 µM
GI50 [2]: 2.04 µM
GI50 (LOX IMVI): 2.24 µM
TGI (SK-MEL-5): 6.61 µM
GI50 (Hs-578T): 0.813 µM
TGI (Hs-578T): 3.98 µM

GI50 (CCRF-CEM): 2.14 µM
GI50 (K562): 3.09 µM
GI50 (MOLT-4): 3.09 µM
Compound: COc1cccc(OC(=O)c2ccc(C(F)(F)F)nc2Nc2cc(Cl)ccc2C)c1
GI50 (Hs-578T): 1.23 µM
TGI (Hs-578T): 4.79 µM
GI50 (HOP-92): 1.62 µM
TGI (HOP-92): 6.92 µM
TGI (CCRF-CEM; read-out: Log TGI (converted)): 5.13 µM
TGI (K562; read-out: Log TGI (converted)): 9.33 µM
TGI (MOLT-4): 7.94 µM
GI50 (RXF 393): 0.245 µM
TGI (RXF 393): 0.977 µM
